Experimental data taken from ChEMBL document CHEMBL1126792, “Structure-activity relationships of beta-D-(2S,5R)- and alpha-D-(2S,5S)-1,3-oxathiolanyl nucleosides as potential anti-HIV agents” (J Med Chem, 1993).

How the values were obtained:
[1] = tested on: Human immunodeficiency virus 1; assay: Concentration required for antiviral activity in PBMC (human peripheral blood mononuclear cells) infected with HIV-1 strain LAV; assay type: functional, organism-based
In short: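 Human PBM cells infected with HIV-1 strain LAV. EC50 is the concentration giving 50% inhibition of virus production, measured as reverse transcriptase (RT) levels in culture supernatant. Values are the mean of triplicates, calculated by the median method.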

[2] = tested on: Human immunodeficiency virus 1; assay: Inhibition of cell growth against HIV-1 infected PBM (Human peripheral blood mononuclear) cells; assay type: functional, organism-based
In short: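 Growth of human PBM cells measured in cytotoxicity assay; IC50 = concentration giving 50% inhibition of cell growth; mean of triplicate values, calculated by the median method.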

Vero = assay: Inhibition of cell growth in vero cells; assay type: functional, cell-based; conditions: Chlorocebus sabaeus
In short: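 Vero cell cytotoxicity assay; IC50 = concentration giving 50% inhibition of cell growth; mean of triplicate values, calculated by the median method.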

[3] = Human immunodeficiency virus 1, PBMC

Compound | EC50 [1, 3] [µM] | IC50 [2] [µM] | IC50 (Vero) [µM] | EC50 ([1]; pbmc) [µM]
Nc1ccn([C@H]2CO[C@@H](CO)O2)c(=O)n1 | 0.016 |  |  | 
Cc1cn([C@@H]2CS[C@@H](CO)O2)c(=O)[nH]c1=O | > 100 | > 100 | > 100 | 
Cc1cn([C@H]2CS[C@@H](CO)O2)c(=O)nc1N | 0.172 | > 100 | > 100 | 
CNc1ncnc2c1ncn2[C@@H]1CS[C@@H](CO)O1 | 11.7 | > 100 | > 100 | 
Cc1cn([C@@H]2CS[C@@H](CO)O2)c(=O)nc1N | > 100 | > 100 | > 100 | 
O=c1[nH]c(=O)n([C@H]2CS[C@@H](CO)O2)cc1Br | > 100 | > 100 | > 100 | 
Nc1nc(Cl)c2ncn([C@@H]3CS[C@@H](CO)O3)c2n1 | 5.6 | > 100 | > 100 | 
Nc1nc(=O)n([C@H]2CS[C@@H](CO)O2)cc1I | 1.9 | > 100 | > 100 | 
Nc1ncnc2c1ncn2[C@H]1CS[C@@H](CO)O1 | 0.28 | > 100 | > 100 | 
O=c1[nH]c(=O)n([C@@H]2CS[C@@H](CO)O2)cc1Cl | > 100 | > 100 | > 100 | 
O=c1ccn([C@H]2CS[C@@H](CO)O2)c(=O)[nH]1 | 94.7 | > 100 | > 100 | 
O=c1[nH]c(=O)n([C@H]2CS[C@@H](CO)O2)cc1I | 29.3 | > 100 | > 100 | 
Nc1nc2c(ncn2[C@H]2CO[C@@H](CO)O2)c(=O)[nH]1 | 0.03 |  |  | 
Nc1nc(O)c2ncn([C@H]3CS[C@@H](CO)O3)c2n1 | 0.83 | > 100 | > 100 | 
Nc1nc(O)c2ncn([C@@H]3CS[C@@H](CO)O3)c2n1 | 7.62 | > 100 | 63.6 | 
OC[C@H]1O[C@H](n2cnc3c(Cl)ncnc32)CS1 | 2.7 | > 100 | 86.1 | 
O=c1[nH]c(=O)n([C@@H]2CS[C@@H](CO)O2)cc1Br | > 100 | > 100 | > 100 | 
O=c1[nH]c(=O)n([C@H]2CS[C@@H](CO)O2)cc1F | 6.3 | > 100 | > 100 | 
CNc1ncnc2c1ncn2[C@H]1CS[C@@H](CO)O1 | 1.1 | > 100 | > 100 | 
Nc1nc(F)nc2c1ncn2[C@@H]1CS[C@@H](CO)O1 | 61.9 | > 100 | 45.4 | 

Compound | EC50 [1, 3] [µM] | IC50 [2] [µM] | IC50 (Vero) [µM] | EC50 ([1]; pbmc) [µM]
Nc1ncnc2c1ncn2[C@@H]1CS[C@@H](CO)O1 | 11.9 | > 100 | > 100 | 
Nc1ccn([C@@H]2CS[C@@H](CO)O2)c(=O)n1 | > 100 | > 100 | > 100 | 
Nc1nc(=O)n([C@@H]2CS[C@@H](CO)O2)cc1Cl | > 100 | > 100 | 31.2 | 
OC[C@H]1O[C@@H](n2cnc3c(O)ncnc32)CS1 | 0.05 | > 100 | > 100 | 
Nc1nc(=O)n([C@H]2CS[C@@H](CO)O2)cc1Br | 0.012 | > 100 | > 100 | 
O=c1[nH]c(=O)n([C@@H]2CS[C@@H](CO)O2)cc1I | 112 | > 100 | > 100 | 
Nc1nc(=O)n([C@@H]2CS[C@@H](CO)O2)cc1I | 0.28 | > 100 | > 100 | 
Nc1nc(=O)n([C@@H]2CS[C@@H](CO)O2)cc1Br | > 100 | > 100 | > 100 | 
Cc1cn([C@H]2CS[C@@H](CO)O2)c(=O)[nH]c1=O | 11.6 | > 100 | > 100 | 
Nc1nc(=O)n([C@H]2CS[C@@H](CO)O2)cc1F | 0.38 | > 100 | > 100 | 
OC[C@H]1O[C@@H](n2cnc3c(Cl)ncnc32)CS1 | 0.48 | > 100 | 46.5 | 
Nc1nc(F)nc2c1ncn2[C@H]1CS[C@@H](CO)O1 | 2.8 | > 100 | 5.6 | 
Nc1nc(=O)n([C@H]2CS[C@@H](CO)O2)cc1Cl | 0.28 | > 100 | > 100 | 
Nc1nc(=O)n([C@@H]2CS[C@@H](CO)O2)cc1F | 77.5 | > 100 | > 100 | 
OC[C@H]1O[C@H](n2cnc3c(O)ncnc32)CS1 | > 100 | > 100 | > 100 | 
O=c1[nH]c(=O)n([C@H]2CS[C@@H](CO)O2)cc1Cl | 30.4 | > 100 | > 100 | 
Nc1nc(Cl)c2ncn([C@H]3CS[C@@H](CO)O3)c2n1 (racemic) | 0.52 | > 100 | > 100 | 
Nc1ccn([C@@H]2CS[C@H](CO)O2)c(=O)n1 [LAMIVUDINE] |  | > 100 | > 100 | 0.0018
Cc1cn([C@H]2C[C@H](N=[N+]=[N-])[C@@H](CO)O2)c(=O)[nH]c1=O [ZIDOVUDINE] | 0.004 | > 100 | > 100 | 
